Data: ChEMBL document CHEMBL3600321, “Synthesis and antifungal evaluation of head-to-head and head-to-tail bisamidine compounds” (Bioorg Med Chem, 2015)
In brackets after ≈: the same amount, converted by molar mass.

How the values were obtained:
[1] = test system: Candida parapsilosis; experiment: Antifungal activity against Candida parapsilosis ATCC 90018 WTBF-88 by microbroth dilution method; type: functional; conditions: Lodderomyces parapsilosis
Procedure, shortened: (§1)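 CLSI microbroth dilution in RPMI 1640 with L-glutamine. MIC values are geometric means of three independent assays.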

[2] = Metabolic stability in liver microsomes (unknown origin); type: ADME
[3] = test system: Pichia kudriavzevii; experiment: Antifungal activity against Candida krusei WTBF-51 by microbroth dilution method; type: functional
[4] = test system: Cryptococcus neoformans; experiment: Antifungal activity against Cryptococcus neoformans Cn18 (Serotype C) WTBF-106 by microbroth dilution method; type: functional
Procedure, shortened: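 Microbroth dilution per the CLSI protocol, run in Sabouraud Dextrose Broth in place of RPMI. MIC values are geometric means of three independent assays.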

[5] = test system: HeLa; experiment: Cytotoxicity against human HeLa cells assessed as cell viability after 72 hrs by MTS assay; type: cell-based
[6] = test system: Candida albicans; experiment: Antifungal activity against Candida albicans WTBF-50 by microbroth dilution method; type: functional; procedure, shortened: as §1
[7] = test system: Nakaseomyces glabratus; experiment: Antifungal activity against Candida glabrata ATCC 90030 WTBF-86 by microbroth dilution method; type: functional; procedure, shortened: as §1

Structure (SMILES) | MIC [1] | Stability [2] | MIC [3] | MIC [4] | CC50 [5] | MIC [6] | MIC [7]
CC(=O)O.c1cc2cc(-c3ccc(-c4ccc5nc(C6=NCCCN6)cn5c4)cc3)[nH]c2cc1C1=NCCCN1 | 0.5 µg/mL | Stable | 0.5 µg/mL | 2 µg/mL | 34.6 µg/mL | 0.5 µg/mL | 0.13 µg/mL
CC(=O)O.c1cc2cc(-c3ccc4cc(C5=NCCCN5)[nH]c4c3)oc2cc1C1=NCCCN1 | 2 µg/mL | Stable | 25.4 µg/mL | 1 µg/mL | 40.5 µg/mL | 4 µg/mL | 2.52 µg/mL
CC(C)NC(=N)c1ccc2cc(-c3ccc(-c4cc5ccc(C(=N)NC(C)C)cc5[nH]4)cc3)[nH]c2c1.O=C(O)C(F)(F)F | 0.25 µg/mL | Stable | 0.4 µg/mL | 1.56 µg/mL | 3.5 µg/mL | 0.5 µg/mL | 0.2 µg/mL
CC(=O)O.c1cc2cc(-c3cnc(-c4cc5ccc(C6=NCCCN6)cc5o4)cn3)oc2cc1C1=NCCCN1 | 2 µg/mL | Stable | 20.2 µg/mL | 3.13 µg/mL | > 80 µg/mL | 20.2 µg/mL | 16 µg/mL
CC(=O)O.c1cc2cc(-c3ccc4cc(C5=NCCCN5)[nH]c4c3)sc2cc1C1=NCCCN1 | 2 µg/mL | Stable | 16 µg/mL | 4 µg/mL | 27.5 µg/mL | 3.17 µg/mL | 5.04 µg/mL
CC(=O)O.c1cn2cc(-c3ccc(-c4ccc5cc(C6=NCCCN6)[nH]c5c4)cc3)nc2cc1C1=NCCCN1 | 8 µg/mL | Stable | 16 µg/mL | 1 µg/mL | 20.7 µg/mL | 16 µg/mL | 32 µg/mL
CC(=O)O.c1cc2cc(-c3ccc(-c4cc5ccc(C6=NCCCN6)cc5o4)cn3)[nH]c2cc1C1=NCCCN1 | 0.13 µg/mL | Stable | 0.5 µg/mL | 0.25 µg/mL | 15.6 µg/mL | 0.5 µg/mL | 0.06 µg/mL
CC(=O)O.c1cc2cc(-c3ccc4nc(C5=NCCCN5)cn4c3)[nH]c2cc1C1=NCCCN1 | 1 µg/mL | Stable | 1.26 µg/mL | 6.25 µg/mL | 91.9 µg/mL | 1 µg/mL | 0.16 µg/mL
Cl.OCC1(CO)CN=C(c2ccc3cc(-c4ccc(-c5cc6ccc(C7=NCC(CO)(CO)CN7)cc6[nH]5)cc4)[nH]c3c2)NC1 | 2 µg/mL | Stable | 8 µg/mL | 3.13 µg/mL | 32.4 µg/mL | 1.26 µg/mL | 1 µg/mL
N=C(NCCN1CCOCC1)c1ccc2cc(-c3ccc(-c4cc5ccc(C(=N)NCCN6CCOCC6)cc5[nH]4)cc3)[nH]c2c1.O=C(O)C(F)(F)F | 2 µg/mL | Stable | 2 µg/mL | 2.48 µg/mL | 24.9 µg/mL | 2.52 µg/mL | 2 µg/mL
c1cc2cc(CCCc3cc4ccc(C5=NCCCN5)cc4[nH]3)[nH]c2cc1C1=NCCCN1 | 32 µg/mL (≈ 73 µM) | Stable | 32 µg/mL (≈ 73 µM) | 16 µg/mL (≈ 36.5 µM) | 80.3 µg/mL (≈ 183 µM) | 22.6 µg/mL (≈ 51.6 µM) | 12.7 µg/mL (≈ 29 µM)
OC(Cn1cncn1)(Cn1cncn1)c1ccc(F)cc1F [FLUCONAZOLE] | 1 µg/mL (≈ 3.27 µM) |  | ≥ 32 µg/mL | 32 µg/mL (≈ 104 µM) |  | ≥ 32 µg/mL | ≥ 32 µg/mL
Brc1c(-c2ccc(-c3[nH]c4cc(C5=NCCCN5)ccc4c3Br)cc2)[nH]c2cc(C3=NCCCN3)ccc12.O=C(O)C(F)(F)F | 0.5 µg/mL | Stable | 0.5 µg/mL | 0.78 µg/mL | 0.5 µg/mL | 0.63 µg/mL | 0.5 µg/mL
N=C(NCCO)c1ccc2cc(-c3ccc(-c4cc5ccc(C(=N)NCCO)cc5[nH]4)cc3)[nH]c2c1.O=C(O)C(F)(F)F | 0.25 µg/mL | Stable | 1.59 µg/mL | 1.97 µg/mL | 14 µg/mL | 0.25 µg/mL | 0.13 µg/mL
CC(=O)O.c1cc2cc(-c3ccc4cc(C5=NCCCN5)oc4c3)[nH]c2cc1C1=NCCCN1 | 0.5 µg/mL | Stable | 4 µg/mL | 0.5 µg/mL | 17.1 µg/mL | 0.31 µg/mL | 0.13 µg/mL
CN1CCCN=C1c1ccc2cc(-c3ccc(-c4cc5ccc(C6=NCCCN6C)cc5[nH]4)cc3)[nH]c2c1 | 1 µg/mL (≈ 2 µM) | Stable | 4 µg/mL (≈ 7.99 µM) | 1.97 µg/mL (≈ 3.93 µM) | 4.7 µg/mL (≈ 9.39 µM) | 1.59 µg/mL (≈ 3.18 µM) | 1.26 µg/mL (≈ 2.52 µM)
CC(=O)O.c1cc2cc(-c3cnc(-c4cc5ccc(C6=NCCCN6)cc5[nH]4)cn3)[nH]c2cc1C1=NCCCN1 | 0.2 µg/mL | Stable | 0.5 µg/mL | 3.13 µg/mL | 42.7 µg/mL | 0.5 µg/mL | 0.06 µg/mL
CC(=O)O.c1cc2cc(-c3ccc4oc(C5=NCCCN5)cc4c3)[nH]c2cc1C1=NCCCN1 | 0.5 µg/mL | Stable | 4 µg/mL | 1 µg/mL | 50.5 µg/mL | 0.4 µg/mL | 1 µg/mL
O=C(O)C(F)(F)F.OC1CN=C(c2ccc3cc(-c4ccc(-c5cc6ccc(C7=NCC(O)CN7)cc6[nH]5)cc4)[nH]c3c2)NC1 (centres undefined) | 0.31 µg/mL | Stable | 12.7 µg/mL | 0.06 µg/mL | > 80 µg/mL | 0.5 µg/mL | 0.16 µg/mL
N=C(NC1CCC(O)CC1)c1ccc2cc(-c3ccc(-c4cc5ccc(C(=N)NC6CCC(O)CC6)cc5[nH]4)cc3)[nH]c2c1.O=C(O)C(F)(F)F (centres undefined) | 2 µg/mL | Stable | 4 µg/mL | 2.48 µg/mL | 29.8 µg/mL | 2.52 µg/mL | 4 µg/mL
c1cc2cc(CCCCc3cc4ccc(C5=NCCCN5)cc4[nH]3)[nH]c2cc1C1=NCCCN1 | ≥ 32 µg/mL | Stable | ≥ 32 µg/mL | 1.59 µg/mL (≈ 3.51 µM) | 14.7 µg/mL (≈ 32.5 µM) | ≥ 32 µg/mL | 1 µg/mL (≈ 2.21 µM)
O=C(O)C(F)(F)F.c1cc2cc(-c3ccc(-c4cn5ccc(C6=NCCCN6)cc5n4)cc3)[nH]c2cc1C1=NCCCN1 | 0.5 µg/mL | Stable | 6.35 µg/mL | 1 µg/mL | 20.9 µg/mL | 4 µg/mL | 4 µg/mL
FC1CN=C(c2ccc3cc(-c4ccc(-c5cc6ccc(C7=NCC(F)CN7)cc6[nH]5)cc4)[nH]c3c2)NC1.O=C(O)C(F)(F)F (centres undefined) | 0.25 µg/mL | Stable | 0.25 µg/mL | 0.25 µg/mL | 13.9 µg/mL | 0.5 µg/mL | 0.13 µg/mL
Nc1nc(=O)[nH]cc1F [FLUCYTOSINE] | 1.25 µg/mL (≈ 9.68 µM) |  | ≥ 20 µg/mL | ≥ 20 µg/mL |  | 1.25 µg/mL (≈ 9.68 µM) | 0.31 µg/mL (≈ 2.4 µM)
CC(=O)N1CCN(c2ccc(OCC3COC(Cn4ccnc4)(c4ccc(Cl)cc4Cl)O3)cc2)CC1 (centres undefined) [KETOCONAZOLE] | 0.06 µg/mL (≈ 0.113 µM) |  | 4 µg/mL (≈ 7.53 µM) | 32 µg/mL (≈ 60.2 µM) |  | 20.2 µg/mL (≈ 38 µM) | ≥ 32 µg/mL
c1cc2[nH]c(-c3ccc(-c4cc5ccc(C6=NCCCN6)cc5[nH]4)cc3)cc2cc1C1=NCCCN1 |  | Stable | 19.8 µg/mL (≈ 41.9 µM) | 3.12 µg/mL (≈ 6.6 µM) | 13.6 µg/mL (≈ 28.8 µM) | 7.87 µg/mL (≈ 16.7 µM) | 
